In data set [1] the test system is Rhesus monkey. Particulars: Macaca mulatta; 1 mg/kg.
Data set [2] deals with T1, Steroid 17-alpha-hydroxylase/17,20 lyase (Homo sapiens, UniProt P05093).
T1 sequence (P05093 whole entry): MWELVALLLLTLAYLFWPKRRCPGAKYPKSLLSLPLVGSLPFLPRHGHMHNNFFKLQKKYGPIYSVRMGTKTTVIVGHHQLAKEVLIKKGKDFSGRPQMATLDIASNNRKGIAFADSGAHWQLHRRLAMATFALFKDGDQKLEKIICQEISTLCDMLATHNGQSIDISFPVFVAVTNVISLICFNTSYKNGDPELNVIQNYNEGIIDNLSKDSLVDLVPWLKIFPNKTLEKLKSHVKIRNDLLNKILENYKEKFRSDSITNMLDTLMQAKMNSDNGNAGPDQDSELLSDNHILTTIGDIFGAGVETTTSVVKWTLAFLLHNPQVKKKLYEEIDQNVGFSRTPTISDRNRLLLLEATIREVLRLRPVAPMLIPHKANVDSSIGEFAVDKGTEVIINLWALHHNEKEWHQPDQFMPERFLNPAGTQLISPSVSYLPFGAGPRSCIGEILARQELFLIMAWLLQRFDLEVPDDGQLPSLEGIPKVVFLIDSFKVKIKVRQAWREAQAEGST
As to the kind of experiment: Inhibition of human CYP17 expressed in COS7 cells incubated for 1 hr before 17-hydroxypregnenolone substrate addition by EIA method. It is filed as cell-based, COS-7.

The target in data set [3] is T2, Cytochrome P450 11B2, mitochondrial (Homo sapiens, UniProt P19099).
T2 sequence (P19099 whole entry): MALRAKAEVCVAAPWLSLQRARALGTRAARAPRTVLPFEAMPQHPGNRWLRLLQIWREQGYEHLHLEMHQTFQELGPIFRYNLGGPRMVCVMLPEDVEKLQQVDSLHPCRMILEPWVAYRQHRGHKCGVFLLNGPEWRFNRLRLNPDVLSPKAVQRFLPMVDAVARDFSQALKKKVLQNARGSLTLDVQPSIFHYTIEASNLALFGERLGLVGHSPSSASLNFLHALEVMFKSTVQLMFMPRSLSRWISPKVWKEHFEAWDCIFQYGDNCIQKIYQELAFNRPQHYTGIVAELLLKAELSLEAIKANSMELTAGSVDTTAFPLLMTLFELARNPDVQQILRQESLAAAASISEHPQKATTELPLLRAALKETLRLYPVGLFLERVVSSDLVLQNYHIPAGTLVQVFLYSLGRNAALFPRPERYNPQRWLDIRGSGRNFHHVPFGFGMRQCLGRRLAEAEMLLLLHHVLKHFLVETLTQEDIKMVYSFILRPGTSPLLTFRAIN
As to the kind of experiment: Inhibition of human CYP11B2 expressed in V79 cells incubated for 1 hr before 11-deoxycorticosterone substrate addition by HTRF-based assay. The class given is cell-based. The method, boiled down:
(§1)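 Human CYP11B2 and CYP11B1 inhibition was tested in cell-based assays. Selectivity was taken as the hCYP11B1 IC50 divided by the hCYP11B2 IC50.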

Data set [4] concerns the target T3, Cytochrome P450 11B1, mitochondrial (Homo sapiens, UniProt P15538).
T3 sequence (P15538 whole entry): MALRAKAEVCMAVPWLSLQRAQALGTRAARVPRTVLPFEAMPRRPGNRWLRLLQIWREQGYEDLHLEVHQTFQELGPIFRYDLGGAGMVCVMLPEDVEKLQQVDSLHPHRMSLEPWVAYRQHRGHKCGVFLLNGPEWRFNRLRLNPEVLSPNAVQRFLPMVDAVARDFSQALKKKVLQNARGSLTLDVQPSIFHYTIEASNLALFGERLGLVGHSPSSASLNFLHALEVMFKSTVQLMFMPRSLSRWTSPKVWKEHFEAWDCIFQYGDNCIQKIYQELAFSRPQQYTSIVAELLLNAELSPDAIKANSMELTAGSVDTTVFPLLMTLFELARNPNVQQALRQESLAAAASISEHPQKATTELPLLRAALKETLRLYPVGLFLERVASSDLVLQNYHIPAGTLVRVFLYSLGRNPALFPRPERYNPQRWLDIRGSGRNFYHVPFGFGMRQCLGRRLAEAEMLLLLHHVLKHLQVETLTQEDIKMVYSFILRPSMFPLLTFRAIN
Briefly: Inhibition of human CYP11B1 expressed in V79 cells incubated for 1 hr before 11-deoxycortisol substrate addition by HTRF-based assay. It is filed as cell-based. A digest of the protocol:
as §1
Background: Time-resolved FRET reads energy transfer from a long-lived donor to a nearby acceptor.

The species entered for data set [5] is Homo sapiens. Briefly: Selectivity index, ratio of IC50 for human CYP11B1 to IC50 for human CYP11B2. The method, boiled down:
as §1

The next data set concerns the target T4, Steroid 21-hydroxylase (Homo sapiens, UniProt P08686).
T4 sequence (P08686 whole entry): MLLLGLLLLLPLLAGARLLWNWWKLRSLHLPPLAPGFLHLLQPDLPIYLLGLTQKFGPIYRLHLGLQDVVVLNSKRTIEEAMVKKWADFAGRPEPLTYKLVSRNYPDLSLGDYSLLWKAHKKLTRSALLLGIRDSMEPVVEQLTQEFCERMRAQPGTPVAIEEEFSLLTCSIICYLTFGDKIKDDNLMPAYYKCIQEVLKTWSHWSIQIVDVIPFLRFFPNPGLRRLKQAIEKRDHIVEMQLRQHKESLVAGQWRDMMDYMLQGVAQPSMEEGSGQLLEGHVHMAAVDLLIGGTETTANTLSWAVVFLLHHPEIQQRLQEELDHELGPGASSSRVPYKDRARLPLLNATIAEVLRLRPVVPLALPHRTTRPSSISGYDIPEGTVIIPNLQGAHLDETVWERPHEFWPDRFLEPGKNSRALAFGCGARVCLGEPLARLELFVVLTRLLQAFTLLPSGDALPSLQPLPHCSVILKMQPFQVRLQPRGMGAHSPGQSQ
As to the kind of experiment: Inhibition of human CYP21 expressed in COS7 cells incubated for 1 hr before […] substrate addition by HTRF-based assay. It is filed as cell-based, COS-7.

The target of another data set is Cytochrome P450 3A4 (Homo sapiens, UniProt P08684). As to the kind of experiment: Inhibition of CYP3A4 (unknown origin). The class given is ADME.
The species named for data set [6] is Homo sapiens. Briefly: Selectivity index, ratio of IC50 for CYP3A4 (unknown origin) to IC50 for human CYP11B2.
Data set [7] is filed under the species Homo sapiens. Briefly: Selectivity index, ratio of IC50 for CYP2C9 (unknown origin) to IC50 for human CYP11B2.
For data set [8], the species on record is Homo sapiens. As to the kind of experiment: Selectivity index, ratio of IC50 for CYP2D6 (unknown origin) to IC50 for human CYP11B2.
Data set [9] is described as follows: Intrinsic clearance in rhesus monkey liver microsomes at […] incubated for 10 mins before NADPH addition by LC/MS method. Particulars: read-out: CLH. The class given is ADME, Macaca mulatta. Background: Liver microsomes are a subcellular fraction often used to study metabolism.
A short description of data set [10]: Oral bioavailability in rhesus monkey at 1 mg/kg by LC-MS/MS method. It is filed as ADME, organism-based, Macaca mulatta. Particulars: in vivo.
The test system of data set [11] is Rhesus monkey. As to the kind of experiment: Dose normalized AUC in rhesus monkey at 1 mg/kg, po or 0.5 mg/kg, iv by LC-MS/MS method. The class given is ADME, organism-based, Macaca mulatta. Particulars: in vivo.
Data set [12] is described as follows: Plasma clearance in rhesus monkey at 1 mg/kg, po or 0.5 mg/kg, iv by LC-MS/MS method. It is filed as ADME, organism-based, Macaca mulatta.
The subject of another data set is V79. Briefly: Inhibition of rhesus monkey CYP11B2 expressed in V79 cells incubated for 1 hr before 11-deoxycorticosterone substrate addition by HTRF-based assay. The class given is cell-based. Particulars: Macaca mulatta.
Data set [13] addresses T5, Cytochrome P450 11B2, mitochondrial (Rattus norvegicus, UniProt P30099).
T5 sequence (P30099 whole entry): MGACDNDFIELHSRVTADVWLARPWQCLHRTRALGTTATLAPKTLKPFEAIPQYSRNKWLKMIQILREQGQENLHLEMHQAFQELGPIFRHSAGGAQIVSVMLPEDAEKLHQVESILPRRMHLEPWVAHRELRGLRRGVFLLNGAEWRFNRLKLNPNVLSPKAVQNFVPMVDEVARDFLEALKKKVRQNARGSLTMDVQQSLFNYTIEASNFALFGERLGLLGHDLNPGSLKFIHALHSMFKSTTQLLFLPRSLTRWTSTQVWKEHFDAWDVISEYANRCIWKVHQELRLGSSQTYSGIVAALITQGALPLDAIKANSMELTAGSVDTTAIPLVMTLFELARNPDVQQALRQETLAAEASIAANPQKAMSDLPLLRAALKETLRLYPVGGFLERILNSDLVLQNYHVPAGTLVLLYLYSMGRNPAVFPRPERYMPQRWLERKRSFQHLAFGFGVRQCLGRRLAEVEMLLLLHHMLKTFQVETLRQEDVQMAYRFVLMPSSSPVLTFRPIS
Briefly: Inhibition of rat CYP11B2 expressed in V79 cells incubated for 1 hr before 11-deoxycorticosterone substrate addition by HTRF-based assay. It is filed as cell-based. Particulars: v79, 1 h.

A further data set concerns the target T6, Aromatase (Homo sapiens, UniProt P11511).
T6 sequence (P11511 whole entry): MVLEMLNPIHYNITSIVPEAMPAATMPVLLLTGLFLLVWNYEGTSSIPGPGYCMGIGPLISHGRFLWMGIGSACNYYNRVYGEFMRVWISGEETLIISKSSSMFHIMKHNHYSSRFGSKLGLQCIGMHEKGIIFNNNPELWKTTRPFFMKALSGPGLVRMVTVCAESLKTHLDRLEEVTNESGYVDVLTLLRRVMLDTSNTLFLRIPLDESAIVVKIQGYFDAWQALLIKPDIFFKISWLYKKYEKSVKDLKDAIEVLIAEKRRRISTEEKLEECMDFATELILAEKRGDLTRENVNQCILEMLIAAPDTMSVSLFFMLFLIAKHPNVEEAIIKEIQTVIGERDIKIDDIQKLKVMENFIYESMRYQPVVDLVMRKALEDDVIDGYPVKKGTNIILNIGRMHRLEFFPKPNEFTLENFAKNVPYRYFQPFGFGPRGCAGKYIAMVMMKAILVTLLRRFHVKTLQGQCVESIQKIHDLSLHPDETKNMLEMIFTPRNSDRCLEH
Briefly: Inhibition of CYP19 (unknown origin) using MFC substrate incubated for 30 mins.

A short description of data set [14]: Fraction unbound in rat plasma at […] incubated for 4 hrs by equilibrium dialysis and LC/MS method. The class given is ADME, cell-free.
Data set [15] in a line: Intrinsic clearance in rat liver microsomes at […] incubated for 10 mins before NADPH addition by LC/MS method. The class given is ADME. Conditions: read-out: CLH.
The nature of data set [16]: Oral bioavailability in Sprague-Dawley rat at 2 mg/kg by LC-MS/MS method. It is filed as ADME, organism-based. Conditions: in vivo. A digest of the protocol: (§2)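 In the rat pharmacokinetic study, AUC was normalized for dose (μM·h·kg/mg), plasma clearance was expressed in mL/min/kg, and oral bioavailability was calculated.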
Another data set deals with Rattus norvegicus. Briefly: Dose normalized AUC in Sprague-Dawley rat at 2 mg/kg, po or 1 mg/kg, iv by LC-MS/MS method. The class given is ADME, organism-based. Conditions: in vivo. The method, boiled down: as §2
Data set [17] can be described thus: Plasma clearance in Sprague-Dawley rat at 2 mg/kg, po or 1 mg/kg, iv by LC-MS/MS method. The class given is ADME, organism-based. The method, boiled down:
as §2

For the next data set, the target named is Cytochrome P450 2C9 (Homo sapiens, UniProt P11712). As to the kind of experiment: Inhibition of CYP2C9 (unknown origin). The class given is ADME.
Another data set has as its target Cytochrome P450 2D6 (Homo sapiens, UniProt P10635). Briefly: Inhibition of CYP2D6 (unknown origin). The class given is ADME.
The species named for data set [18] is Homo sapiens. As to the kind of experiment: Selectivity index, ratio of IC50 for CYP19 (unknown origin) to IC50 for human CYP11B2.

Each structure is given as a SMILES string. Activity calls are given as the source filed them. The rule behind the calls is not given here. Bounds are passed on as bounds.

The values below come from ChEMBL document CHEMBL3580617, “Discovery of Benzimidazole CYP11B2 Inhibitors with in Vivo Activity in Rhesus Monkeys” (ACS Med Chem Lett, 2015).

As usually defined, the IC50 is the point on the concentration scale where inhibition reaches its midpoint. For orientation: bioavailability means dose-corrected exposure relative to a reference, in per cent. By fraction unbound is commonly meant free concentration divided by total concentration.

Cytochrome P450 3A4, sequence (P08684 whole entry): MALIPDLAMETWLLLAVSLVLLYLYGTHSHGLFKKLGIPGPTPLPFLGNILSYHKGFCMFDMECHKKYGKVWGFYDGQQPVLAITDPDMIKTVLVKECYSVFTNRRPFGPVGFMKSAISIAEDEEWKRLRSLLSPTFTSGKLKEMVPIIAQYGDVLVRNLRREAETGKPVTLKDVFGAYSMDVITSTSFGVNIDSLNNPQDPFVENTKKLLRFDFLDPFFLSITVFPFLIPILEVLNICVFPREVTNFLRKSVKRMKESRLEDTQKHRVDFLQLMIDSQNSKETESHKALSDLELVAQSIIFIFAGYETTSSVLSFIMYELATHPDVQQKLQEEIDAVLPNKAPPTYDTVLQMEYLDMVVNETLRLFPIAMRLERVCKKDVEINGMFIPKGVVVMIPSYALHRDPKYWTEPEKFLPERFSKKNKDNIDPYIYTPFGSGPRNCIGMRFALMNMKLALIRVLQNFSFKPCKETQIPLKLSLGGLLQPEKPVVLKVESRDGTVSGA
Cytochrome P450 2C9, sequence (P11712 whole entry): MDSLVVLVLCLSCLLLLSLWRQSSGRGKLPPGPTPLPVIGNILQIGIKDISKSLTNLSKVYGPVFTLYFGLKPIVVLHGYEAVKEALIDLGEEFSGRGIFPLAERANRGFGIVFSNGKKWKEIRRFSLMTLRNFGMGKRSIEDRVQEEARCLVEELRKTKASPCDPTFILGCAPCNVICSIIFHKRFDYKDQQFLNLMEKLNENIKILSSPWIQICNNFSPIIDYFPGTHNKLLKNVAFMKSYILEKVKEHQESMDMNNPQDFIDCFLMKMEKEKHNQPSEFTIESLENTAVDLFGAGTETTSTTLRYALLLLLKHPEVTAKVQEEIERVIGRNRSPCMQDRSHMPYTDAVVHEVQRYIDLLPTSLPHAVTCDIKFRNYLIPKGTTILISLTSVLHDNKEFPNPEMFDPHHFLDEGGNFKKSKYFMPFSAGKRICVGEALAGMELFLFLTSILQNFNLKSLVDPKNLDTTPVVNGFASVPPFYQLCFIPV
Cytochrome P450 2D6, sequence (P10635 whole entry): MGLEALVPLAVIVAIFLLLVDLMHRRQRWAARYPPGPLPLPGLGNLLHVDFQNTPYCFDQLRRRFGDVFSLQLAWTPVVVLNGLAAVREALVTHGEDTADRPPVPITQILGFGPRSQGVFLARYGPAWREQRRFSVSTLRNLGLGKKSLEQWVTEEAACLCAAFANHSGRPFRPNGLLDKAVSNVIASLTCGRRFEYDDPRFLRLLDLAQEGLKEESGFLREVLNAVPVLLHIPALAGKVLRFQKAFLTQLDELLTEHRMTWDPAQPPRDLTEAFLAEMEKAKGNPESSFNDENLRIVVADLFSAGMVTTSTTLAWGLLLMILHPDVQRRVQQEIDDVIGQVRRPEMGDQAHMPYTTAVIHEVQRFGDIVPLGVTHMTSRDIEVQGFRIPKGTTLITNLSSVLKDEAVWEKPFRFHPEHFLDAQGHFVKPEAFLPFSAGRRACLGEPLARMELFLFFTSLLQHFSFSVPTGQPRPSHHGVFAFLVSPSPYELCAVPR

In the case of `N#Cc1ccc(C2CCCc3cncn32)cc1` (stereo unspecified), the inhibition entry with Rhesus monkey [1] is “Active”.
For the compound `Cc1c(F)cncc1-c1nc2cc(F)c(F)cc2n1C1CC1`, the IC50 in [2] was above 10 µM; in data set [3] it was 0.0005 µM; in data set [4], 0.258 µM; on Steroid 21-hydroxylase, above 10 µM; on Cytochrome P450 3A4 it was 8.24 µM. Besides, the Ratio IC50 in the data set filed under Homo sapiens [5] was 553; in the data set filed under Homo sapiens [6] it was above 1000; in the data set filed under Homo sapiens [7], above 1000; in the data set listed under Homo sapiens [8], above 1000. Besides, in [9], the CLint scaled was below 20 mL/min/kg. In [10], the bioavailability was found to be 88%. In the data set on Rhesus monkey [11], this compound returned an AUC/dose of 2.49 µM·kg·h/mg. The compound also yielded a clearance in data set [12] of 19 mL/min/kg. In addition, the inhibition result in the data set on V79 is “Active”. The “inhibition (INH)” value in data set [13] is listed as “Not Active”.
Consider `CC(C)(O)c1cncc(-c2nc3cc(F)c(F)cc3n2C2CC2)c1`, for which the IC50 in data set [2] was above 10 µM; against Aromatase, 1.27 µM; on Steroid 21-hydroxylase, above 10 µM; at Cytochrome P450 3A4, above 50 µM. For the same compound, the figures for the Ratio IC50 in the data set filed under Homo sapiens [5] and in the data set filed under Homo sapiens [18] were 140 and 500, respectively. The compound further showed a fraction unbound at 4 h in data set [14] of 0.14. In addition, the CLint scaled in data set [15] is below 20 mL/min/kg. For the same compound, the bioavailability in data set [16] amounted to 94%. For the same compound, the AUC/dose in the data set with Rattus norvegicus worked out at 6.55 µM·kg·h/mg. The compound further yielded a clearance in data set [17] of 7 mL/min/kg. Further, the “inhibition (INH)” value (at Cytochrome P450 2C9; on Cytochrome P450 2D6; in data set [13]) was “Not Active” each time. Moreover, the inhibition entry in the data set with V79 is “Active”.
